# According to ChEMBL document CHEMBL1143139, “Structure-activity studies on splitomicin derivatives as sirtuin inhibitors and computational prediction of binding mode” (J Med Chem, 2008):
# Activity calls are given as the source filed them. The calls are words filed in the database; no cut-off is given here.
# Target: T1, NAD-dependent protein deacetylase sirtuin-2 (Homo sapiens, UniProt Q8IXJ6)
# T1 sequence (Q8IXJ6 whole entry): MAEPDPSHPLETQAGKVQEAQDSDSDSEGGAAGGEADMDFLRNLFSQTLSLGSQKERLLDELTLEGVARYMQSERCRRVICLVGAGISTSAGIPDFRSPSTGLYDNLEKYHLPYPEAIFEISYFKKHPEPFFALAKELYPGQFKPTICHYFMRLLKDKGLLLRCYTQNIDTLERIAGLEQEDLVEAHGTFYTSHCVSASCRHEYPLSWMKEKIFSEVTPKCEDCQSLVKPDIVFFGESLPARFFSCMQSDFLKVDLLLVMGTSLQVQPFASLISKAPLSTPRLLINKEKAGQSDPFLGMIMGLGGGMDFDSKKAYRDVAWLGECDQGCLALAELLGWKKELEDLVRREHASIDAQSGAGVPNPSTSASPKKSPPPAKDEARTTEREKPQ
# Test: Inhibition of human recombinant Sirt2 expressed in Escherichia coli BL21 by fluorescent deacetylase assay
row,Compound,IC50 [µM]
1,Cc1ccc(C2CC(=O)Oc3ccc4cc(C)ccc4c32)cc1 (stereo not drawn),1.5
2,Cc1ccc2c3c(ccc2c1)OC(=O)CC3c1cccc(C#N)c1 (stereo not drawn),3.1
3,Cc1ccc2c3c(ccc2c1)OC(=O)CC3c1cccc(C(N)=O)c1 (stereo not drawn),20
4,Cc1ccc2c3c(ccc2c1)OC(=O)CC3c1cccc(Br)c1 (stereo not drawn),9.8
5,O=C1CC(c2ccccc2)c2c(ccc3cc(Br)ccc23)O1 (stereo not drawn),5.2
6,Cc1cccc(C2CC(=O)Oc3ccc4cc(C)ccc4c32)c1 (stereo not drawn),4.4
7,Cc1ccc2c3c(ccc2c1)OC(=O)C[C@@H]3c1ccccc1,3.4
8,O=C1CC(c2ccc(F)cc2)c2c(ccc3cc(Br)ccc23)O1 (stereo not drawn),7.9
9,COc1ccc(C2CC(=O)Oc3ccc4cc(Br)ccc4c32)cc1 (stereo not drawn),5.4
10,Cc1ccc([C@H]2CC(=O)Oc3ccc4cc(C)ccc4c32)cc1,1
11,Cc1ccc(C2CC(=O)Oc3ccc4cc(Br)ccc4c32)cc1 (stereo not drawn),1.5
12,Cc1ccc2c3c(ccc2c1)OC(=O)CC3c1ccc(C)c(F)c1 (stereo not drawn),3.4
13,Cc1ccc2c3c(ccc2c1)OC(=O)CC3c1ccccc1 (stereo not drawn),10.6
14,COc1cccc(C2CC(=O)Oc3ccc4cc(Br)ccc4c32)c1 (stereo not drawn),2.3

# Continued, values first:
row,IC50 [µM],Compound
1,2.3,Cc1ccc(C2CC(=O)Oc3ccc4cc(Br)ccc4c32)cc1Cl (stereo not drawn)
2,6.4,O=C1CC(c2ccccc2)c2c(ccc3cc(Br)ccc23)N1 (stereo not drawn)
3,19.5,O=C1CC(c2ccccc2)c2c(ccc3cc(I)ccc23)O1 (stereo not drawn)
4,2,Cc1ccc(C2CC(=O)Oc3ccc4cc(Br)ccc4c32)cc1F (stereo not drawn)
5,19.7,O=C1CC(c2ccc(F)c(F)c2)c2c(ccc3cc(Br)ccc23)O1 (stereo not drawn)
6,3.2,O=C1CC(c2cccc(F)c2)c2c(ccc3cc(Br)ccc23)O1 (stereo not drawn)
7,10.1,O=C1CC(c2cccc(Br)c2)c2c(ccc3cc(Br)ccc23)O1 (stereo not drawn)

# Target: T2, NAD-dependent protein deacetylase sirtuin-2 (Homo sapiens) (UniProt Q8IXJ6)
# T2 sequence (whole entry): T1 sequence (Q8IXJ6 whole entry)
# Test: Inhibition of human recombinant Sirt2 expressed in Escherichia coli BL21 at 20 uM by fluorescent deacetylase assay
# Method in brief: (§1)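 Full-length human Sirt2, N-terminal His6 tag, expressed in E. coli BL21 (IPTG 0.1 mM, 2 h). 60 µL reaction with fluorescent acetyl-lysine substrate ZMAL 10.5 µM, NAD+ 500 µM, inhibitor from DMSO stock, 4 h at 37 °C. Deacetylated product developed by tryptic digest; fluorescence at ex 390/em 460 nm. Inhibition calculated versus no-inhibitor control; at least duplicate.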
Compound,Activity,inhibition [%]
O=C1CC(c2cccnc2)c2c(ccc3ccccc23)N1 (stereo not drawn),inactive,
O=C1CC(c2ccccc2)c2c(ccc3cc(-c4cccnc4)ccc23)O1 (stereo not drawn),,18.4
CC(=O)Nc1cccc(C2CC(=O)Oc3ccc4cc(C)ccc4c32)c1 (stereo not drawn),,17.1
O=C1CC(c2ccccc2)c2c(ccc3cc(-c4ccc5ccccc5c4)ccc23)O1 (stereo not drawn),,15.1
O=C1CC(c2ccc(Cl)cc2)c2c(ccc3cc(Br)ccc23)O1 (stereo not drawn),,28.5
COc1cc(C2CC(=O)Oc3ccc4cc(C)ccc4c32)ccc1C (stereo not drawn),,9.2
Cc1ccc2c3c(ccc2c1)OC(=O)CC3c1ccc(-c2ccccc2)cc1 (stereo not drawn),,28.3
Cc1ccc2c3c(ccc2c1)OC(=O)CC3c1cccc(O)c1 (stereo not drawn),,15.4
CC(=O)Nc1cccc(-c2ccc3c4c(ccc3c2)OC(=O)CC4c2ccccc2)c1 (stereo not drawn),,22.2
O=C1CCc2c(ccc3cc(Br)ccc23)O1,inactive,

# The next lines start with the values.
Activity,inhibition [%],Compound
,37.5,O=C1CC(c2ccccc2)c2c(ccc3cc(-c4cccc(O)c4)ccc23)O1 (stereo not drawn)
,24,CC(=O)c1ccc2c3c(ccc2c1)OC(=O)CC3c1ccccc1 (stereo not drawn)
,42.3,O=C1CC(c2ccc(Cl)c(Cl)c2)c2c(ccc3cc(Br)ccc23)O1 (stereo not drawn)
,26.7,Cc1ccc2c3c(ccc2c1)OC(=O)CC3c1ccc(Cl)cc1 (stereo not drawn)
,46.8,CC(C)(C)c1ccc(C2CC(=O)Oc3ccc4cc(Br)ccc4c32)cc1 (stereo not drawn)
,17.4,COc1ccccc1C1CC(=O)Oc2ccc3cc(Br)ccc3c21 (stereo not drawn)
,20.6,O=C1CC(c2ccccc2)c2c(ccc3cc(-c4ccc(-c5ccccc5)cc4)ccc23)O1 (stereo not drawn)
,6.3,COc1cc(C2CC(=O)Oc3ccc4cc(Br)ccc4c32)ccc1C (stereo not drawn)
,21.8,O=C1CC(c2ccccc2)c2c(ccc3cc(O)ccc23)O1 (stereo not drawn)

# Target: T2, NAD-dependent protein deacetylase sirtuin-2 (Homo sapiens)
# Test: Inhibition of human recombinant Sirt2 expressed in Escherichia coli BL21 at 40 uM by fluorescent deacetylase assay
# Method in brief: as §1
Compound,Activity,inhibition [%]
NC(=O)c1ccc2c3c(ccc2c1)OC(=O)CC3c1ccccc1 (stereo not drawn),inactive,
O=C1CC(c2ccccc2)c2c(ccc3ccccc23)N1 (stereo not drawn),,31.5
O=C1CC(c2ccccc2)c2c(cc(Br)c3cc(Br)ccc23)O1 (stereo not drawn),,9.6
N#Cc1ccc2c3c(ccc2c1)OC(=O)CC3c1ccccc1 (stereo not drawn),,25.9
CCc1ccc2c3c(ccc2c1)OC(=O)CC3c1ccccc1 (stereo not drawn),,25.6

# Further lines, results first:
Activity,inhibition [%],Compound
inactive,,COc1ccc2ccc3c(c2c1)C(c1ccccc1)CC(=O)O3 (stereo not drawn)
,16.9,O=C1CC(c2ccc(F)cc2)c2c(ccc3ccccc23)N1 (stereo not drawn)
,49.1,O=C1CC(c2ccccc2)c2c(ccc3ccccc23)O1 (stereo not drawn)
,26.2,O=C1CC(c2ccccc2)c2c(ccc3cc(-c4ccccc4)ccc23)O1 (stereo not drawn)
,4.2,O=C1CC(c2ccc(-c3ccccc3)cc2)c2c(ccc3ccccc23)N1 (stereo not drawn)
,21.1,O=C1CC(Cc2ccccc2)c2c(ccc3cc(Br)ccc23)O1 (stereo not drawn)

# System: MCF7
# Test: Antiproliferative activity against human MCF7 cells by MTT assay
# Format: functional
# Method in brief: (§2)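 MCF-7 cells in RPMI-1640 with 10% FBS, L-glutamine and penicillin/streptomycin at 37 °C, 5% CO2; 5000 cells/well, compound or DMSO vehicle added 24 h after seeding, then 72 h exposure.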
row,GI50 [µM],Compound
1,99,Cc1ccc(C2CC(=O)Oc3ccc4cc(C)ccc4c32)cc1 (stereo not drawn)
2,84,Cc1ccc([C@H]2CC(=O)Oc3ccc4cc(C)ccc4c32)cc1
3,43,Cc1ccc(C2CC(=O)Oc3ccc4cc(Br)ccc4c32)cc1 (stereo not drawn)

# System: MCF7
# Test: Growth inhibition of human MCF7 cells at 500 uM by MTT assay
# Format: functional
# Method in brief: as §2
row,Compound,Inhibition [%]
1,Cc1ccc([C@@H]2CC(=O)Oc3ccc4cc(C)ccc4c32)cc1,74
2,Cc1ccc2c3c(ccc2c1)OC(=O)CC3c1cccc(C(N)=O)c1 (stereo not drawn),64
3,O=C1CC(c2ccccc2)c2c(ccc3cc(-c4ccccc4)ccc23)O1 (stereo not drawn),57

# System: MCF7
# Test: Induction of tubulin hyperacetylation in human MCF7 cells at 100 uM by Western blot
# Format: functional, cell-based
# Method in brief: (§3)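 MCF-7 cells seeded at 500000/well, treated 24 h later with compound or DMSO for 8 h at 37 °C. PBS-washed cells lysed in Tris-HCl pH 7.5, EDTA, NaCl, 0.5% NP-40 plus protease inhibitors. Protein quantified by BCA before Western blotting.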
row,Compound,Activity
1,Cc1ccc([C@H]2CC(=O)Oc3ccc4cc(C)ccc4c32)cc1,Active
2,Cc1ccc(C2CC(=O)Oc3ccc4cc(Br)ccc4c32)cc1 (stereo not drawn),Active

# System: MCF7
# Test: Induction of tubulin hyperacetylation in human MCF7 cells at 10 uM by Western blot
# Format: functional, cell-based
# Method in brief: as §3
row,Compound,Activity
1,O=C(CCCCCCC(=O)Nc1ccccc1)NO,Active
2,NC(=O)[C@H]1CCCCc2c1[nH]c1ccc(Cl)cc21,Active

# Target: T2, NAD-dependent protein deacetylase sirtuin-2 (Homo sapiens)
# Test: Inhibition of human recombinant Sirt2 expressed in Escherichia coli BL21 at 100 uM by fluorescent deacetylase assay
# Method in brief: as §1
row,inhibition [%],Compound
1,41.8,Cc1ccc2c3c(ccc2c1)OC(=O)C[C@H]3c1ccccc1
2,35.1,Cc1ccc([C@@H]2CC(=O)Oc3ccc4cc(C)ccc4c32)cc1
